Series [1] has as its target T1, 3',5'-cyclic-AMP phosphodiesterase 4B (Homo sapiens, UniProt Q07343). Briefly: Inhibition of PDE4B (unknown origin) assessed as hydrolysis of [3H]-cGMP into [3H]-GMP incubated for 30 mins by scintillation of proximity assay. To be noted: in the assay text read “[3H]-cAMP into [3H]-AMP” for “[3H]-cGMP into [3H]-GMP”. A digest of the protocol:
(§1)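 Scintillation proximity assay of [3H]-cAMP or [3H]-cGMP hydrolysis to [3H]-AMP or [3H]-GMP. Enzyme was diluted to 1–2 nM in 50 mM Tris pH 7.5, 8.3 mM MgCl2 and 1.7 mM EGTA. Reaction was started by adding enzyme, test solution and radiolabelled substrate, then incubated at 30 °C for 30 min and stopped with SPA beads. Run in duplicate.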

The test system of series [2] is Mus musculus. In words: Antiinflammatory activity against PMA-induced ICR mouse ear oedema model assessed as reduction in ear swelling at 1 mg/ear topically administered and measured after 4 hrs. In kind it is functional. A digest of the protocol: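 Male ICR mice, 8 weeks old. The sample was applied topically to the right ear at 1.0 mg/ear in ethanol before PMA. After 4 h the mice were killed by cervical dislocation and both ears were measured with a micrometer. Oedema was the thickness difference between the ears; inhibition was the percent reduction versus the model group.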

The species named for series [3] is Homo sapiens. In words: Selectivity index, ratio of IC50 for PDE1A (unknown origin) to IC50 for PDE4B (unknown origin).
For series [4], the species on record is Homo sapiens. In words: Selectivity index, ratio of IC50 for PDE1B (unknown origin) to IC50 for PDE4B (unknown origin).
The species entered for series [5] is Homo sapiens. Briefly: Selectivity index, ratio of IC50 for PDE1C (unknown origin) to IC50 for PDE4B (unknown origin).
For series [6], the species on record is Homo sapiens. Briefly: Selectivity index, ratio of IC50 for PDE2A (unknown origin) to IC50 for PDE4B (unknown origin).
For series [7], the species on record is Homo sapiens. In words: Selectivity index, ratio of IC50 for PDE3A (unknown origin) to IC50 for PDE4B (unknown origin).
The species entered for series [8] is Homo sapiens. In words: Selectivity index, ratio of IC50 for PDE3B (unknown origin) to IC50 for PDE4B (unknown origin).
The species entered for series [9] is Homo sapiens. In words: Selectivity index, ratio of IC50 for PDE5A (unknown origin) to IC50 for PDE4B (unknown origin).
The species entered for series [10] is Homo sapiens. In words: Selectivity index, ratio of IC50 for PDE7A (unknown origin) to IC50 for PDE4B (unknown origin).
For series [11], the species on record is Homo sapiens. In words: Selectivity index, ratio of IC50 for PDE10A (unknown origin) to IC50 for PDE4B (unknown origin).
Series [12] has as its system Mus musculus. In words: Antiinflammatory activity against calcipotriol-induced atopic dermatitis mouse model assessed as swelling inhibition by measuring thickness of left ear at 30 mg/kg for 14 days (RVB = 0.26 +/- 0.01 mm). In kind it is functional. The following applies: time 14 day. A digest of the protocol:
(§2)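 Ointment was applied to the dorsal side of the left ear twice daily (30 mg/kg) for 14 days; the normal group received ethanol. On day 17 the mice were anaesthetized with 10% chloral hydrate and ear thickness was measured with a micrometer. Percent inhibition of the inflammatory reaction was calculated against untreated animals.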

Series [13] has as its system Mus musculus. In words: Antiinflammatory activity against calcipotriol-induced atopic dermatitis mouse model assessed as swelling inhibition by measuring thickness of right ear at 30 mg/kg for 14 days (RVB = 0.55 +/- 0.06 mm). The class given is functional. The following applies: time 14 day. A digest of the protocol: as §2
Series [14] concerns Mus musculus. In words: Antiinflammatory activity against calcipotriol-induced atopic dermatitis mouse model assessed as swelling inhibition at 30 mg/kg for 14 days. The class given is functional. Further details: scale not given: the % may be the effect or the level left. The following applies: time 14 day. A digest of the protocol:
as §2

A short description of series [15]: Phototoxicity in albino guinea pig assessed as infiltration of inflammatory cells at 10 mg/kg topical treatment irradiated with 4.2 mw/cm2 UVA for 40 mins and measured after 24 hrs day of light irradiation by H and E staining based microscopic analysis. In kind it is organism-based, Cavia porcellus. To be noted: in vivo, topical_or_ocular, in the assay text read “72 hrs” for “24 hrs”. The method, boiled down:
(§3)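 Albino guinea pigs (250–300 g) were randomized into 5 groups. Four 2 cm × 2 cm depilated areas beside the spine were prepared 24 h before dosing, and 0.2 mL of test substance was applied. Animals were restrained and exposed to UVA for 40 min. Erythema, eschar and oedema were scored visually at 1, 24, 48 and 72 h. Skin taken at 72 h was formalin-fixed, H&E-stained and read by a pathologist.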

The nature of series [16]: Phototoxicity in albino guinea pig assessed as necrosis at 10 mg/kg topical treatment irradiated with 4.2 mw/cm2 UVA for 40 mins and measured after 24 hrs day of light irradiation by H and E staining based microscopic analysis. To be noted: in vivo, topical_or_ocular, in the assay text read “72 hrs” for “24 hrs”. In kind it is organism-based, Cavia porcellus. A digest of the protocol:
as §3

In series [17] the target is Dual specificity calcium/calmodulin-dependent 3',5'-cyclic nucleotide phosphodiesterase 1A (Homo sapiens, UniProt P54750). Briefly: Inhibition of PDE1A (unknown origin). A digest of the protocol:
as §1

Series [18] deals with Dual specificity calcium/calmodulin-dependent 3',5'-cyclic nucleotide phosphodiesterase 1B (Homo sapiens, UniProt Q01064). Briefly: Inhibition of PDE1B (unknown origin). A digest of the protocol: as §1
Dual specificity calcium/calmodulin-dependent 3',5'-cyclic nucleotide phosphodiesterase 1B, sequence (Q01064 whole entry): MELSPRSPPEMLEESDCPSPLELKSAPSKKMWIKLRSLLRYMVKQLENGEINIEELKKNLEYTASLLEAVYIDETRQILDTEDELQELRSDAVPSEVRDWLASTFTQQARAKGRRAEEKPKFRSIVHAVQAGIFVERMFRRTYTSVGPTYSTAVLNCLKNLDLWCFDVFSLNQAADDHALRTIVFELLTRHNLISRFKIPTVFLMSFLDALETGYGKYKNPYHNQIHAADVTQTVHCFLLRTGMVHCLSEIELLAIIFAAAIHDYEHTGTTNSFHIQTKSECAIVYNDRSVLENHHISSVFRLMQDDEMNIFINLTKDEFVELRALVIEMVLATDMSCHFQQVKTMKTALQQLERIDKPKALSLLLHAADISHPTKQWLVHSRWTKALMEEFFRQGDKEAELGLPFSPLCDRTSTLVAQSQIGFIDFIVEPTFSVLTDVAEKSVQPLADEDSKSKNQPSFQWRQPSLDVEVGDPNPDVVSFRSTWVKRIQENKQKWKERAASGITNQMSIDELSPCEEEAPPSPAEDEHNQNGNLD
For series [19], the target named is Dual specificity calcium/calmodulin-dependent 3',5'-cyclic nucleotide phosphodiesterase 1C (Homo sapiens, UniProt Q14123). In words: Inhibition of PDE1C (unknown origin). The method, boiled down:
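For PDE1A, PDE1B and PDE1C, the reaction buffer was also supplemented with 0.2 mM CaCl2 and […]. Otherwise the same SPA run as the other PDEs: [3H]-nucleotide hydrolysis at 30 °C for 30 min, in duplicate.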

The target in series [20] is cGMP-dependent 3',5'-cyclic phosphodiesterase (Homo sapiens, UniProt O00408). In words: Inhibition of PDE2A (unknown origin). A digest of the protocol:
as §1

Series [21] has as its target cGMP-inhibited 3',5'-cyclic phosphodiesterase 3A (Homo sapiens, UniProt Q14432). In words: Inhibition of PDE3A (unknown origin). A digest of the protocol: as §1
The target of series [22] is cGMP-inhibited 3',5'-cyclic phosphodiesterase 3B (Homo sapiens, UniProt Q13370). In words: Inhibition of PDE3B (unknown origin). The method, boiled down:
as §1

Series [23] has as its target T1, 3',5'-cyclic-AMP phosphodiesterase 4B. In words: Inhibition of PDE4B (unknown origin). The method, boiled down: as §1
For series [24], the target named is cGMP-specific 3',5'-cyclic phosphodiesterase (Homo sapiens, UniProt O76074). In words: Inhibition of PDE5A (unknown origin). A digest of the protocol:
as §1

In series [25] the target is High affinity 3',5'-cyclic-AMP phosphodiesterase 7A (Homo sapiens, UniProt Q13946). Briefly: Inhibition of PDE7A (unknown origin). The method, boiled down:
as §1

Series [26] deals with cAMP and cAMP-inhibited cGMP 3',5'-cyclic phosphodiesterase 10A (Homo sapiens, UniProt Q9Y233). In words: Inhibition of PDE10A (unknown origin). A digest of the protocol:
as §1

In series [27] the target is T1, 3',5'-cyclic-AMP phosphodiesterase 4B. Briefly: Inhibition of PDE4B (unknown origin) assessed as hydrolysis of [3H]-cAMP into [3H]-AMP incubated for 30 mins by scintillation of proximity assay.

The results in this text go back to ChEMBL document CHEMBL4813940, “Design, synthesis and biological evaluation of novel benzoxaborole derivatives as potent PDE4 inhibitors for topical treatment of atopic dermatitis” (Eur J Med Chem, 2021).

As a reminder, the IC50 is the concentration that gives 50% inhibition.

SMILES strings stand for the structures.

T1 sequence (Q07343 whole entry): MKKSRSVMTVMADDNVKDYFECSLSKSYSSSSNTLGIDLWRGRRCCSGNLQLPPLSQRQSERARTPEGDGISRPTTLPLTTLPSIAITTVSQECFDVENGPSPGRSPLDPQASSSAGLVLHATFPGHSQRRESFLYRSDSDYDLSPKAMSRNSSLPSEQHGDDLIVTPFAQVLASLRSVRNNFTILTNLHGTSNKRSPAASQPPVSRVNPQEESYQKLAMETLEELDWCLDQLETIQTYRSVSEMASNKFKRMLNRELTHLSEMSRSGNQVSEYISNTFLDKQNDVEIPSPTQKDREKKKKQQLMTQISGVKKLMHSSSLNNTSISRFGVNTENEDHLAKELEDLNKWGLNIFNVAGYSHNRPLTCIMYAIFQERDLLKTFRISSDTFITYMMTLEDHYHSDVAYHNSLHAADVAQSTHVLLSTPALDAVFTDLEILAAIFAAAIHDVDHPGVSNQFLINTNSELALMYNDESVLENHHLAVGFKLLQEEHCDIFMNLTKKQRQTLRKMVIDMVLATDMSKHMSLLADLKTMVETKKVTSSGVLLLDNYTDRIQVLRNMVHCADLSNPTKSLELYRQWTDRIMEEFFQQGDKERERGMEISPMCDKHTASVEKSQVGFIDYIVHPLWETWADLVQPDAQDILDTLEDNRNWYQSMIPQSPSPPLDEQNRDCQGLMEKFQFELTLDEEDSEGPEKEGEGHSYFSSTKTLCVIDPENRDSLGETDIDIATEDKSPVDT
cGMP-inhibited 3',5'-cyclic phosphodiesterase 3B, sequence (Q13370 whole entry): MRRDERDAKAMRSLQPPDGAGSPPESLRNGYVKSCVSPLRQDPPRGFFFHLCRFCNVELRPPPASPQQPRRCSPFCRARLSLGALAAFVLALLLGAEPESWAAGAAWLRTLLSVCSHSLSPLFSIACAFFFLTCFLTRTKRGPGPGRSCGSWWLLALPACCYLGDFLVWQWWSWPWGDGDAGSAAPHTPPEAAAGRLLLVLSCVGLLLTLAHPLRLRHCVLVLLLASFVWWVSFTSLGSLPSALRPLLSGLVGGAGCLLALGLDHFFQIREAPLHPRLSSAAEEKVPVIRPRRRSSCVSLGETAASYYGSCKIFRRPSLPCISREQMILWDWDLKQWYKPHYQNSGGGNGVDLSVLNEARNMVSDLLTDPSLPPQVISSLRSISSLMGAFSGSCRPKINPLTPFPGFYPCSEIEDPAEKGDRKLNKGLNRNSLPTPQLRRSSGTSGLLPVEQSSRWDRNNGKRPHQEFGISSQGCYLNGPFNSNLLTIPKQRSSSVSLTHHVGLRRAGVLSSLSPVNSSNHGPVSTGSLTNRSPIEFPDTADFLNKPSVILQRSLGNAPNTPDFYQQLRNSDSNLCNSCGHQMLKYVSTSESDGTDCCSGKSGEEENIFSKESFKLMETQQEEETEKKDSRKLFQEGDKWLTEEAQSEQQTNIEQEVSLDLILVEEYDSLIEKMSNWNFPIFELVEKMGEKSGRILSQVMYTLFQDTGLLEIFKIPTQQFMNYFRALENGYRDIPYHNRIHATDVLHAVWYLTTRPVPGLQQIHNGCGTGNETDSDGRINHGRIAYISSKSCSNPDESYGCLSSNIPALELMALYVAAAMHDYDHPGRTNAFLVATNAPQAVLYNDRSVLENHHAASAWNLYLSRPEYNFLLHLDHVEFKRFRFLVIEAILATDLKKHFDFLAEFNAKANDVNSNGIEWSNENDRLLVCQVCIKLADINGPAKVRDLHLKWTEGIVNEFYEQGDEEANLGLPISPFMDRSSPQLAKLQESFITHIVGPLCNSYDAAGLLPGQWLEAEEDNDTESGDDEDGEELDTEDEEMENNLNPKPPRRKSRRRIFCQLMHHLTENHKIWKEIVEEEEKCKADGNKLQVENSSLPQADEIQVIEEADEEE
High affinity 3',5'-cyclic-AMP phosphodiesterase 7A, sequence (Q13946 whole entry): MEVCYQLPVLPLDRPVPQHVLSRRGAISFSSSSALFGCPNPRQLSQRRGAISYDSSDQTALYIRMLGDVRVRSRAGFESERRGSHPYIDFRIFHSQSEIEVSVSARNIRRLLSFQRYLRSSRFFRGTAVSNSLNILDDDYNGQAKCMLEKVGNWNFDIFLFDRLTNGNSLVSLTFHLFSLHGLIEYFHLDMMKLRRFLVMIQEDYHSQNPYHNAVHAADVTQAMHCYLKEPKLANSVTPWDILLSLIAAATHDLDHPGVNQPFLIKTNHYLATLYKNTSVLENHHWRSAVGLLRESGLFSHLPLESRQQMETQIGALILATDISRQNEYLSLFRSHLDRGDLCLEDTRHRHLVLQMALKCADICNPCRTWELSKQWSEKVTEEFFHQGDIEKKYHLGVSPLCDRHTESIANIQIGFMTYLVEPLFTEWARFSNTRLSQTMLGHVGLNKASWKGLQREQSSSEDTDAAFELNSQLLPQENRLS
cGMP-dependent 3',5'-cyclic phosphodiesterase, sequence (O00408 whole entry): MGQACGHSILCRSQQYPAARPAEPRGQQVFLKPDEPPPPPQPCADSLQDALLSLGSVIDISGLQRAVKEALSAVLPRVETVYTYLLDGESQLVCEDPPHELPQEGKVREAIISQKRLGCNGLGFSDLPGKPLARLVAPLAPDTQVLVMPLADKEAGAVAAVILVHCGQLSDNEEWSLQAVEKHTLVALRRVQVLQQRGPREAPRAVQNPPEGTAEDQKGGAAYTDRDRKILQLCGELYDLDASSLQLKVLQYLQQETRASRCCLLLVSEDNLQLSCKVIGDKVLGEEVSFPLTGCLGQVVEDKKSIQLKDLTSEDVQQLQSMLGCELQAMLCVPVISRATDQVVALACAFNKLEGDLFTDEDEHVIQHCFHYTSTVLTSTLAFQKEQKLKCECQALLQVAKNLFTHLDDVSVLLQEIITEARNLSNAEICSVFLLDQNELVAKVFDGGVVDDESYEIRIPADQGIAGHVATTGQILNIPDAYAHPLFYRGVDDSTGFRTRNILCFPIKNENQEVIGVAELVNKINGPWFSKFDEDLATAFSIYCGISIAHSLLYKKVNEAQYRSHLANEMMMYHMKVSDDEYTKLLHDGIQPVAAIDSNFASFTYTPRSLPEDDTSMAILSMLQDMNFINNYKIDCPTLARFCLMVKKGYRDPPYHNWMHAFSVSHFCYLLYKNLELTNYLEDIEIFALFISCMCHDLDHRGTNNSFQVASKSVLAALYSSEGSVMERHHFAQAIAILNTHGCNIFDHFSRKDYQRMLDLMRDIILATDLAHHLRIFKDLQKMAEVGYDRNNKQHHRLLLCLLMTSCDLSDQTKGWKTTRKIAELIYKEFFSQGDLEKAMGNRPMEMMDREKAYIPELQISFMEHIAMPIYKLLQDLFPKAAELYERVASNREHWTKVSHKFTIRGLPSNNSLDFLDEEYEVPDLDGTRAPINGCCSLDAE
cAMP and cAMP-inhibited cGMP 3',5'-cyclic phosphodiesterase 10A, sequence (Q9Y233 whole entry): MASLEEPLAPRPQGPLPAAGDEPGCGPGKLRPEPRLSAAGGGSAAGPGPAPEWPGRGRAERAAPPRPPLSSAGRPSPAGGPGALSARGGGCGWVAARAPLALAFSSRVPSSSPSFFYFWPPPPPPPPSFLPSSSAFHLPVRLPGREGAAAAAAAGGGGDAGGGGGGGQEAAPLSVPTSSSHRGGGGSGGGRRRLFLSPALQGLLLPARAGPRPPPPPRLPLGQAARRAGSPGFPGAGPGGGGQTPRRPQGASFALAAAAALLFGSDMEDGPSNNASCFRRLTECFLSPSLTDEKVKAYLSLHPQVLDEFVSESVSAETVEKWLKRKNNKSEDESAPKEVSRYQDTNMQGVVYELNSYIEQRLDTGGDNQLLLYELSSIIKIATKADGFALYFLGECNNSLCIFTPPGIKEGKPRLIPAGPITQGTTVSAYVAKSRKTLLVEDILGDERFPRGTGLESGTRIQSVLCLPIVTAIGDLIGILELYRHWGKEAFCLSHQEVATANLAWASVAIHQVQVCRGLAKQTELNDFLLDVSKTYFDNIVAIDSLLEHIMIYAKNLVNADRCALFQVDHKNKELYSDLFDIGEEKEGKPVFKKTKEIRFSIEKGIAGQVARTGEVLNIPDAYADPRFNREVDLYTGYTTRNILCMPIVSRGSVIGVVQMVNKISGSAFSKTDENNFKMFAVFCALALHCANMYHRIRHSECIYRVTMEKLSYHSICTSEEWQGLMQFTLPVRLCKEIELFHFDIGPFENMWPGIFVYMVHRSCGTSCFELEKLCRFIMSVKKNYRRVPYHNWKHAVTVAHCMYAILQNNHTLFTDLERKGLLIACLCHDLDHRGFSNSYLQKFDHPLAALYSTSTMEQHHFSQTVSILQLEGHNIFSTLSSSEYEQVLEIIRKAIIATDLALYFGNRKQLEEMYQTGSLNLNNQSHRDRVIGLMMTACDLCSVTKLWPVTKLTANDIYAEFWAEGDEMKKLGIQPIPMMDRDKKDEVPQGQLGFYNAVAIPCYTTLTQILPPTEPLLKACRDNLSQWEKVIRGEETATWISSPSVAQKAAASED

In the case of `N#Cc1ccc(Oc2ccc3c(c2)COB3O)cc1` [CRISABOROLE], the concentration for half-maximal inhibition (IC50) in [1] is 0.0572 µM; in series [17] it was 5.6 µM; in series [18], 17.9 µM; in [19], 71 µM; in series [20], 3.63 µM; in series [21], 64 µM. The IC50 in series [22] is 58.8 µM; in series [23] it was 0.07 µM; in [24], 56.1 µM; in series [25], 2.03 µM; in [26], 97.6 µM. Also, in the series on Mus musculus [2], the “inhibition (INH)” value is reported as 43.55%. Besides, the Ratio IC50 is 85 in the series filed under Homo sapiens [3]; 271 in the series filed under Homo sapiens [4]; 1080 in the series filed under Homo sapiens [5]; 55 in the series filed under Homo sapiens [6]; 970 in the series filed under Homo sapiens [7]; 891 in the series filed under Homo sapiens [8]. Also, the figures for the Ratio IC50 in the series listed under Homo sapiens [9], in the series filed under Homo sapiens [10] and in the series listed under Homo sapiens [11] were 850, 31 and 1480, respectively. Moreover, the Activity in the series on Mus musculus [12] is listed as 0.29 mm; in the series on Mus musculus [13] it was 0.37 mm; in the series with Mus musculus [14] it was 32.5%; in [15], “Non-Toxic”; in [16] it was “Non-Toxic”.

`COC(=O)c1ccc2nc(Oc3ccc4c(c3)COB4O)ccc2c1`: the IC50 in [1] was 0.0108 µM. For the same compound, the “inhibition (INH)” value with Mus musculus [2] stood at 54.72%.

`N#Cc1ccc2cc(Oc3ccc4c(c3)COB4O)ccc2c1`: the IC50 in series [1] came to 0.0255 µM.

In the case of `CC(=O)c1cccc2nc(Oc3ccc4c(c3)COB4O)ccc12`, in the series with Mus musculus [2], the “inhibition (INH)” value worked out at 39.56%. Further, in series [27], the IC50 was 0.00305 µM.

`CC1(C)CC(=O)c2ccc(Oc3ccc4c(c3)COB4O)cc2O1`: the half-inhibitory concentration (IC50) in [1] was 0.0655 µM.

Consider `O=c1ccoc2cc(Oc3ccc4c(c3)COB4O)ccc12`, for which the IC50 in [1] was 0.0189 µM.

With `CC(=O)c1ccc2nc(Oc3ccc4c(c3)COB4O)ccc2c1`, in the series on Mus musculus [2], the “inhibition (INH)” value is reported as 34.09%. The IC50 in [27] stood at 0.00357 µM.
